Reference: ChEMBL document CHEMBL1158970, “Two new styryl lactones, 9-deoxygoniopypyrone and 7-epi-goniofufurone, from Goniothalamus giganteus” (J Nat Prod, 1991)
Values after ≈ are worked out from the molar mass of the structure shown.

How the values were obtained:
[1] = Toxicity against brine shrimp; assay type: organism-based; conditions: artemia, in vivo
Outline: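 Brine shrimp lethality assay run in-house following a published method. The positive standard, adriamycin, was dissolved directly in sea water and tested immediately.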

A549 = assay: Cytotoxicity against human A549 cells; assay type: functional; conditions: read-out: ED50 (the source's name)
Outline: (§1)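 Human tumor cell cytotoxicity run by the Purdue Cancer Center's cell culture laboratory using standard protocols, with adriamycin as the positive standard. A-549, MCF-7 and HT-29 were each tested under a separately cited protocol.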

MCF7 = assay: Cytotoxicity against human MCF7 cells; assay type: functional; conditions: read-out: ED50 (the source's name); outline: as §1
HT-29 = assay: Cytotoxicity against human HT-29 cells; assay type: functional; conditions: read-out: ED50 (the source's name); outline: as §1

SMILES | LC50 [1] [µg/mL] | EC50 (A549) [µg/mL] | EC50 (MCF7) [µg/mL] | EC50 (HT-29) [µg/mL]
O=C1C[C@H]2C[C@@H](O1)[C@H](O)[C@H](c1ccccc1)O2 | > 500 | 27.2 (≈ 116 µM) | 25.4 (≈ 108 µM) | 7.38 (≈ 31.5 µM)
O=C1C[C@@H]2O[C@@H]([C@H](O)c3ccccc3)[C@@H](O)[C@@H]2O1 (relative stereo) | 475 (≈ 1900 µM) | 85.5 (≈ 342 µM) | 49.1 (≈ 196 µM) | > 100
COc1cccc2c1C(=O)c1c(O)c3c(c(O)c1C2=O)C[C@@](O)(C(=O)CO)C[C@@H]3O[C@H]1C[C@H](N)[C@H](O)[C@H](C)O1 [DOXORUBICIN] |  | 0.00684 (≈ 0.0126 µM) | 0.0177 (≈ 0.0326 µM) | 0.00416 (≈ 0.00765 µM)
O=C1C=CC[C@H]([C@H](O)[C@H](O)c2ccccc2)O1 [GONIODIOL] | > 500 | 0.122 (≈ 0.521 µM) | 8.27 (≈ 35.3 µM) | 2.45 (≈ 10.5 µM)
